Laboratory results from paper PMC4857052 (Molecular pharmacology, 2012).
“Also recorded” adds a separate entry of the source.

Key:
TbU1 = settings: procyclic forms (PCF), NE = no effect on uptake at concentration indicated, ref De Koning and Jarvis (1998), Papageorgiou et al. (2005), Gudin et al. (2006), cited from earlier work; for Ki: read-out: Ki, U1
[1] = tested on: T. b. brucei bloodstream forms strain 427 WT; experiment: Alamar blue drug sensitivity assay, wild-type; format: cell-based, Trypanosoma brucei brucei; settings: for effect on bloodstream trypanosomes (in words): Alamar blue viability assay; for EC50: Trypanosoma brucei, read-out: EC50, WT, Mean, Alamar blue assay, wild-type sensitive control strain
How it was run: (§1)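 Bloodstream-form T. b. brucei s427 grown in HMI-9 with 10% FBS at 37°C under 5% CO2. Resistant lines were made by months of stepwise-increasing exposure to the analog, then cloned by limiting dilution. Viability was read by resazurin (Alamar blue) reduction. Thymidine rescue was tested by adding 100 μM thymidine.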

5FURes T. b. brucei = experiment: Alamar blue drug sensitivity assay, 5FURes; format: cell-based, Trypanosoma brucei brucei; settings: for EC50: Trypanosoma brucei, read-out: EC50, 5FURes, Mean; for RF, 5FURes: resistance factor: IC50(resistant clone)/IC50(WT)
How it was run: as §1

5FOARes T. b. brucei = experiment: Alamar blue drug sensitivity assay, 5FOARes; format: cell-based, Trypanosoma brucei brucei; settings: for EC50: Trypanosoma brucei, read-out: EC50, 5FOARes, Mean; for RF, 5FOARes: resistance factor: IC50(resistant clone)/IC50(WT)
How it was run: as §1

5F-2′dURes T. b. brucei = experiment: Alamar blue drug sensitivity assay, 5F-2′dURes; format: cell-based, Trypanosoma brucei brucei; settings: for EC50: Trypanosoma brucei, read-out: EC50, 5F-2′dURes, Mean; for RF, 5F-2′dURes: resistance factor: IC50(resistant clone)/IC50(WT)
How it was run: as §1

Question: For `O=c1ccnc[nH]1` [4(3H)Pyrimidone], which Ki (TbU1) is on record?
Answer: 1670 ± 180 µM

Question: For `Nc1nc2nc[nH]c2c(=O)[nH]1` [Guanine], which Ki (TbU1) is on record?
Answer: > 25 µM

Question: With `O=c1[nH]c(=O)n([C@@H]2O[C@H](CO)[C@@H](O)[C@H]2O)cc1F` [5-fluorouridine] as the compound, how does the “effect on bloodstream trypanosomes (in words)” value (“effect” below) [1] read?
Answer: no effect up to at least 1 mM; also recorded: no effect on trypanosome growth

Question: Which “effect” value [1] does the source give for `Nc1nc(=O)[nH]cc1F` [5-fluorocytosine] here?
Answer: no effect up to at least 1 mM

Question: With `O=c1[nH]c(=S)ccn1[C@@H]1O[C@H](CO)[C@@H](O)[C@H]1O` [4-thiouridine] as the compound, how does the “effect” value [1] read?
Answer: no effect up to at least 1 mM

Question: For `O=c1ccn([C@H]2CC[C@@H](CO)O2)c(=O)[nH]1` [2’,3′-dideoxyuridine, 2′,3′-dideoxyuridine], which “effect” value [1] is on record?
Answer: no effect up to at least 1 mM

Question: What does the source list for `N=C(N)c1ccc(OCCCCCOc2ccc(C(=N)N)cc2)cc1` [Pentamidine]?
Answer: EC50 [1]: 0.0078 µM; EC50 (5FURes T. b. brucei): 0.0073 µM; RF, 5FURes (5FURes T. b. brucei): 0.94; EC50 (5FOARes T. b. brucei): 0.017 µM; RF, 5FOARes (5FOARes T. b. brucei): 2.2; EC50 (5F-2′dURes T. b. brucei): 0.0079 µM; RF, 5F-2′dURes (5F-2′dURes T. b. brucei): 1.0

Question: Which “Ki, U1” value (TbU1) does the source give for `O=c1[nH]c(=O)c2[nH]c(=O)[nH]c2[nH]1` [Uric acid] here?
Answer: NE, 1000

Question: With `O=c1[nH]cc(Cl)c(=O)[nH]1` [5-Chlorouracil] as the compound, how does the Ki (TbU1) read?
Answer: 900 ± 140 µM

Question: With `Cn1c(=O)cc[nH]c1=O` [3-Methyluracil] as the compound, how does the Ki (TbU1) read?
Answer: 1620 ± 350 µM

Question: With `Sc1ncccn1` [2-Mercaptopyrimidine] as the compound, how does the “Ki, U1” value (TbU1) read?
Answer: NE, 500

Question: What does the source list for `O=c1[nH]c(=O)n([C@H]2C[C@H](O)[C@@H](CO)O2)cc1Cl` [5Cl-2’-dUrd, 5-chloro-2′-deoxyuridine]?
Answer: EC50 [1]: 54 µM; fold more sensitive than wild-type (5FURes T. b. brucei; 5-FURes): 15 fold; EC50 (5FURes T. b. brucei): 3.7 µM; RF, 5FURes (5FURes T. b. brucei): 0.07; EC50 (5FOARes T. b. brucei): 91 µM; RF, 5FOARes (5FOARes T. b. brucei): 1.7; EC50 (5F-2′dURes T. b. brucei): 22 µM; RF, 5F-2′dURes (5F-2′dURes T. b. brucei): 0.4

Question: With `Cn1ccc(=O)[nH]c1=O` [1-Methyluracil] as the compound, how does the “Ki, U1” value (TbU1) read?
Answer: NE, 10000

Question: Which “effect” value [1] does the source give for `O=c1ccn([C@@H]2O[C@H](CO)[C@@H](O)[C@H]2O)c(=S)[nH]1` [2-thiouridine] here?
Answer: no effect up to at least 1 mM

Question: Which Ki (TbU1) does the source give for `O=c1nccc[nH]1` [2-Pyrimidone] here?
Answer: 5400 ± 1300 µM

Question: Which Ki (TbU1) does the source give for `O=C1CCNC(=O)N1` [5,6-Dihydrouracil] here?
Answer: 830 ± 200 µM

Question: Which Ki (TbU1) does the source give for `Cc1cc(=O)[nH]c(=O)[nH]1` [6-Methyluracil] here?
Answer: > 2500 µM

Question: With `Nc1nc2c(ncn2[C@@H]2O[C@H](CO)[C@@H](O)[C@H]2O)c(=O)[nH]1` [Guanosine] as the compound, how does the “Ki, U1” value (TbU1) read?
Answer: NE, 1000

Question: Which Ki (TbU1) does the source give for `O=c1[nH]ccc(=S)[nH]1` [4-Thiouracil] here?
Answer: 22 ± 7 µM

Question: For `O=c1cc[nH]c(=S)[nH]1` [2-Thiouracil], which Ki (TbU1) is on record?
Answer: 640 ± 110 µM

Question: Which “Ki, U1” value (TbU1) does the source give for `Nc1ncnc2c1ncn2[C@@H]1O[C@H](CO)[C@@H](O)[C@H]1O` [Adenosine] here?
Answer: NE, 1000

Question: With `O=c1[nH]cc([N+](=O)[O-])c(=O)[nH]1` [5-Nitrouracil] as the compound, how does the “Ki, U1” value (TbU1) read?
Answer: NE, 1000

Question: With `C[C@H]1O[C@@H](n2cc(F)c(=O)[nH]c2=O)[C@H](O)[C@@H]1O` [5-fluoro-5′deoxyuridine] as the compound, how does the “effect” value [1] read?
Answer: no effect up to at least 1 mM

Question: For `C[C@H]1O[C@@H](n2ccc(=O)[nH]c2=O)[C@H](O)[C@@H]1O` [5′-deoxyuridine], which “effect” value [1] is on record?
Answer: no effect up to at least 1 mM

Question: Which “effect” value [1] does the source give for `O=c1ccn([C@@H]2O[C@H](CO)C[C@H]2O)c(=O)[nH]1` [3′-deoxyuridine] here?
Answer: no effect up to at least 1 mM

Question: With `O=C1C=CNC(=O)C1` [3-Deazauracil] as the compound, how does the Ki (TbU1) read?
Answer: > 2500 µM

Question: For `Cc1cn([C@H]2CC[C@@H](CO)O2)c(=O)[nH]c1=O` [3′-deoxythymidine], which “effect” value [1] is on record?
Answer: no effect up to at least 1 mM

Question: Which “effect” value [1] does the source give for `Nc1nc(=O)n([C@@H]2O[C@H](CO)[C@@H](O)[C@H]2O)cc1F` [5-fluorocytidine] here?
Answer: no effect up to at least 1 mM

Question: With `Nc1ncnc2[nH]cnc12` [Adenine] as the compound, how does the “Ki, U1” value (TbU1) read?
Answer: NE, 1000
